The values below come from paper PMC7263447 (Journal of medicinal chemistry, 2020).

Ends that are not written are not given here. * marks the point of attachment. Dnp = O=[N+]([O-])c1ccc(*)c([N+](=O)[O-])c1

The subject of data set [1] is MDA-MB-231 cells. The data set can be described thus: Antibody-dependent cellular cytotoxicity with haNK cells. As to conditions: 500 nM conjugate, anti-DNP antibody, haNK effector:target 5:1, 4 h, LDH release. The data set is classed as cell-based, human. The essentials:
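Targets were 150000 MDA-MB-231 cells, pulsed 5 min at 37 °C at pH 7.4 or 6.0. They were then held with 25 μg/mL rabbit anti-DNP-KLH for 30 min at 4 °C. Effectors were IL-2-maintained F176V CD16+ NK-92 (haNK) cells at 5:1 in MEMα, 4 h, 37 °C. Supernatant LDH was read at 490/680 nm. Lysis % = (LDH − normal)/normal × 100, normal being antibody plus effectors without conjugate. Mean ± SEM, n = 3–12.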
A general note: LDH leaks from cells whose membrane has failed.

The subject of data set [2] is MDA-MB-231 cells. The data set can be described thus: Toxicity of conjugate alone. It counts as cell-based, human. The following applies: ≤10 μM conjugate only, LDH release (Figure S8).
The subject of data set [3] is MDA-MB-231 cells. The data set can be described thus: Complement-dependent cytotoxicity. The data set is classed as cell-based, human. As to conditions: 1 μM conjugate, 12.5% PHS, 4 h, LDH release. Summed up: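 Cells (240000 MDA-MB-231) were treated in suspension with 1 μM conjugate for 5 min at 37 °C, at pH 7.4 or 6.0. After washing they were opsonised with 25 μg/mL rabbit anti-DNP-KLH (30 min, 4 °C). Pooled human complement serum was added to 12.5% in DMEM for 4 h at 37 °C. Supernatant LDH was assayed in triplicate (30 min RT, 490/680 nm). Cytotoxicity is relative to antibody-only cells without peptide. Mean ± SEM, n = 3–12.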

Data set [4] has as its system MDA-MB-231 cells. The data set can be described thus: Antibody recruitment from pooled human serum. The following applies: 1 μM conjugate, pH 7.4 or 6.0, 12.5% PHS, FITC-labeled anti-human IgG, n = 3. The data set is classed as cell-based.
Data set [5] relates to MDA-MB-231 cells. The experiment in a line: Antibody recruitment assay, anti-DNP-A488, flow cytometry. The following applies: 1 μM conjugate, pH 7.4 or 6.0, 25 μg/mL anti-DNP-A488, flow cytometry, n = 3. It counts as cell-based, human. The essentials: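 Conjugate held at 20 μM in 5 mM sodium phosphate pH 9.0 for 1 h at RT, then diluted and pH-adjusted with citrate/PBS. Cells were washed, stained with anti-DNP-A488 rabbit polyclonal for 30 min at 4 °C, fixed in 4% PFA and read by flow cytometry. Values are fold over pH 7.4 antibody-only cells.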
In general terms: In flow cytometry, cells or beads pass a laser one at a time.

Data set [6] has as its system MDA-MB-231 cells. The experiment in a line: Antibody-dependent cellular cytotoxicity with PBMCs. The data set is classed as cell-based, human. Summed up:
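MDA-MB-231 cells (150000) were exposed to the pH-adjusted conjugate for 5 min at 37 °C, at pH 7.4 or 6.0. After washing, they were incubated with unconjugated rabbit anti-DNP-KLH (25 μg/mL, 30 min, 4 °C). Single-donor human PBMCs were added at 50:1 in RPMI 1640 for 4 h at 37 °C. Supernatant LDH was read at 490/680 nm. Cytotoxicity % = (LDH − normal)/normal × 100. Control normal release was effector-only or target-only at pH 7.4.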

For the substance “Dnp-KEQNPIYWARYADWLFTTPLLLLELALLVDADEGTG [Conjugate 2]”, the “cell lysis (ADCC, haNK cells), maximum efficacy” value in the data set with MDA-MB-231 cells [1] is ~ 40%. Moreover, the “cell lysis by conjugate only” value with MDA-MB-231 cells [2] is listed as “cell lysis was not observed”. The “cell lysis (CDC)” value in the data set on MDA-MB-231 cells [3] (pH 6.0, anti-DNP antibody) amounted to 10%. Moreover, the “toxicity (CDC)” value in the data set on MDA-MB-231 cells [3] (pH 7.4, anti-DNP antibody) is on record as “no toxicity at all”. Moreover, in the data set on MDA-MB-231 cells [4], the “antibody recruitment from serum (relative fluorescence)” value was “significant increase in relative fluorescence at pH 6.0 compared to that at pH 7.4”. Further, the “anti-DNP antibody recruitment (cellular fluorescence)” value with MDA-MB-231 cells [5] is listed as “highest level of cellular fluorescence”. In addition, the “pH selectivity of PBMC-mediated cell lysis” value with MDA-MB-231 cells [6] (1 μM conjugate, anti-DNP antibody, pH 6.0 vs 7.4) is reported as ~ 2 fold. In the data set on MDA-MB-231 cells [6] (control, mock anti-FITC antibodies or no antibodies prior to PBMCs (Figure S7A)), the “cell lysis with mock anti-FITC antibodies or without antibodies (PBMCs)” value is given as “cell lysis was not observed”.
